Measured values taken from ChEMBL document CHEMBL4014276, “Diphenylurea derivatives for combating methicillin- and vancomycin-resistant Staphylococcus aureus” (Eur J Med Chem, 2017).
Converted amounts (≈) assume the structure as drawn. The source made the active and inactive calls. The calls are words filed in the database; no cut-off is given here.

How the values were obtained:
[1] = Apparent permeability across basolateral to apical side in human Caco2 cells at 10 uM after 2 hrs by LC-MS/MS method; type: ADME, cell-based; conditions: Caco-2
[2] = Intrinsic clearance in human liver microsomes in presence of NADPH by LC-MS/MS method; type: ADME, microsome; conditions: read-out: CLH
Staphylococcus aureus [3] = assay: Antibacterial activity against methicillin-resistant Staphylococcus aureus USA400 NRS123 clinical isolate after 20 hrs by broth microdilution method; type: functional; conditions: USA400 NRS123, 20 h
Outline: (§1)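 CLSI broth microdilution in cation-adjusted Mueller Hinton broth; compounds serially diluted, triplicate samples; 37 °C, 20 h. MIC read visually as lowest concentration with no visible growth; mean of triplicate determinations reported.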

[4] = Half life in human liver microsomes in presence of NADPH by LC-MS/MS method; type: ADME, microsome
Staphylococcus aureus [5] = assay: Bactericidal activity against methicillin-resistant Staphylococcus aureus USA200 NRS383 clinical isolate after 18 hrs by broth microdilution method; type: functional; conditions: USA200 NRS383, 18 h
Outline: (§2)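 From MIC wells without visible growth, 5 uL spotted onto Tryptic soy agar, incubated 37 °C for at least 18 h; MBC taken as lowest concentration giving 99.9% growth inhibition.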

Staphylococcus aureus [6] = assay: Bactericidal activity against Staphylococcus aureus RN4220 NRS107 clinical isolate after 18 hrs by broth microdilution method; type: functional; conditions: RN4220 NRS107, 18 h; outline: as §2
Staphylococcus aureus [7] = assay: Bactericidal activity against vancomycin-resistant Staphylococcus aureus VRSA4 after 18 hrs by broth microdilution method; type: functional; conditions: VRSA4, 18 h; outline: as §2
Staphylococcus aureus [8] = assay: Bactericidal activity against methicillin-resistant Staphylococcus aureus USA100 NRS382 clinical isolate after 18 hrs by broth microdilution method; type: functional; conditions: USA100 NRS382, 18 h; outline: as §2
Staphylococcus aureus [9] = assay: Bactericidal activity against methicillin-resistant Staphylococcus aureus USA300 NRS384 clinical isolate after 18 hrs by broth microdilution method; type: functional; conditions: USA300 NRS384, 18 h; outline: as §2
Staphylococcus aureus [10] = assay: Bactericidal activity against vancomycin-resistant Staphylococcus aureus VRSA10 after 18 hrs by broth microdilution method; type: functional; conditions: VRSA10, 18 h; outline: as §2
Staphylococcus aureus [11] = assay: Bactericidal activity against methicillin-resistant Staphylococcus aureus USA400 NRS123 clinical isolate after 18 hrs by broth microdilution method; type: functional; conditions: USA400 NRS123, 18 h; outline: as §2
Staphylococcus aureus [12] = assay: Antibacterial activity against methicillin-resistant Staphylococcus aureus USA300 NRS384 clinical isolate preincubated followed by bacterial subculturing for 2 weeks; type: functional
Staphylococcus aureus [13] = assay: Antibacterial activity against methicillin-resistant Staphylococcus aureus USA200 NRS383 clinical isolate preincubated followed by bacterial subculturing for 2 weeks; type: functional
Staphylococcus aureus [14] = assay: Antibacterial activity against vancomycin-resistant Staphylococcus aureus VRSA10 after 20 hrs by broth microdilution method; type: functional; conditions: VRSA10, 20 h; outline: as §1
Staphylococcus aureus [15] = assay: Antibacterial activity against methicillin-resistant Staphylococcus aureus USA400 NRS123 clinical isolate preincubated followed by bacterial subculturing for 2 weeks; type: functional
Staphylococcus aureus [16] = assay: Antibacterial activity against methicillin-resistant Staphylococcus aureus USA200 NRS383 clinical isolate after 20 hrs by broth microdilution method; type: functional; conditions: USA200 NRS383, 20 h; outline: as §1
Staphylococcus aureus [17] = assay: Antibacterial activity against methicillin-resistant Staphylococcus aureus USA300 NRS384 clinical isolate after 20 hrs by broth microdilution method; type: functional; conditions: USA300 NRS384, 20 h; outline: as §1
Staphylococcus aureus [18] = assay: Antibacterial activity against Staphylococcus aureus RN4220 NRS107 clinical isolate after 20 hrs by broth microdilution method; type: functional; conditions: RN4220 NRS107, 20 h; outline: as §1
Staphylococcus aureus [19] = assay: Antibacterial activity against methicillin-resistant Staphylococcus aureus USA100 NRS382 clinical isolate preincubated followed by bacterial subculturing for 2 weeks; type: functional
Staphylococcus aureus [20] = assay: Antibacterial activity against vancomycin-resistant Staphylococcus aureus VRSA4 after 20 hrs by broth microdilution method; type: functional; conditions: VRSA4, 20 h; outline: as §1
Staphylococcus aureus [21] = assay: Antibacterial activity against methicillin-resistant Staphylococcus aureus USA100 NRS382 clinical isolate after 20 hrs by broth microdilution method; type: functional; conditions: USA100 NRS382, 20 h; outline: as §1

Compound | MIC (Staphylococcus aureus [3]) | MBC (Staphylococcus aureus [5]) | MBC (Staphylococcus aureus [6]) | MBC (Staphylococcus aureus [7]) | MBC (Staphylococcus aureus [8]) | MBC (Staphylococcus aureus [9]) | MBC (Staphylococcus aureus [10]) | MBC (Staphylococcus aureus [11]) | Activity (Staphylococcus aureus [12]) | Activity (Staphylococcus aureus [13]) | Activity (Staphylococcus aureus [15]) | MIC (Staphylococcus aureus [16]) | Activity (Staphylococcus aureus [19]) | MIC (Staphylococcus aureus [21]) | also measured
CNC(=C[N+](=O)[O-])NCCSCc1ccc(CN(C)C)o1 [RANITIDINE] |  |  |  |  |  |  |  |  |  |  |  |  |  |  | Papp B→A at 2 h, 10 µM [1]: 2.31 ×10⁻⁶ cm/s
CCCCc1ccc(NC(=O)Nc2ccc(/C(C)=N/NC(=N)N)cc2)cc1 | 8 µg/mL (≈ 21.8 µM) |  |  |  |  |  |  |  |  |  |  |  |  |  | microsomal CLint [2]: 190 µL/min/mg; half-life [4]: 13 min
C/C(=N\NC(=N)N)c1ccc(NC(=O)Nc2nc3ccccc3s2)cc1 | 10 µg/mL (≈ 27.2 µM) |  |  |  |  |  |  |  |  |  |  |  |  |  | 
CC(=O)Oc1ccccc1C(=O)Nc1ccc(/C(C)=N/NC(=N)N)cc1 | > 32 µg/mL |  |  |  |  |  |  |  |  |  |  |  |  |  | 
C/C(=N\NC(=N)N)c1ccc(NC(=O)c2ccc3c(c2)OCCN3C)cc1 | 16 µg/mL (≈ 43.7 µM) |  |  |  |  |  |  |  |  |  |  |  |  |  | 
CC(=O)NC[C@H]1CN(c2ccc(N3CCOCC3)c(F)c2)C(=O)O1 [LINEZOLID] |  | 32 µg/mL (≈ 94.9 µM) | 32 µg/mL (≈ 94.9 µM) | 8 µg/mL (≈ 23.7 µM) | 16 µg/mL (≈ 47.4 µM) | 16 µg/mL (≈ 47.4 µM) | 16 µg/mL (≈ 47.4 µM) | 32 µg/mL (≈ 94.9 µM) |  |  |  |  |  |  | 
CCCCCCCCCOc1ccc(NC(=O)Nc2ccc(/C(C)=N/NC(=N)N)cc2)cc1 | 32 µg/mL (≈ 70.7 µM) | 32 µg/mL (≈ 70.7 µM) | 64 µg/mL (≈ 141 µM) | 16 µg/mL (≈ 35.4 µM) | 32 µg/mL (≈ 70.7 µM) | 32 µg/mL (≈ 70.7 µM) | 32 µg/mL (≈ 70.7 µM) | 64 µg/mL (≈ 141 µM) | Active | Active | Active | 16 µg/mL (≈ 35.4 µM) | Active | 32 µg/mL (≈ 70.7 µM) | MIC (Staphylococcus aureus [14]): 32 µg/mL (≈ 70.7 µM); MIC (Staphylococcus aureus [17]): 32 µg/mL (≈ 70.7 µM); MIC (Staphylococcus aureus [18]): 32 µg/mL (≈ 70.7 µM); MIC (Staphylococcus aureus [20]): 16 µg/mL (≈ 35.4 µM)
CCCOc1ccc(NC(=O)Nc2ccc(/C(C)=N/NC(=N)N)cc2)cc1 | 4 µg/mL (≈ 10.9 µM) | 16 µg/mL (≈ 43.4 µM) | 8 µg/mL (≈ 21.7 µM) | 8 µg/mL (≈ 21.7 µM) | 8 µg/mL (≈ 21.7 µM) | 16 µg/mL (≈ 43.4 µM) | 16 µg/mL (≈ 43.4 µM) | 16 µg/mL (≈ 43.4 µM) | Active | Active | Active | 8 µg/mL (≈ 21.7 µM) | Active | 8 µg/mL (≈ 21.7 µM) | MIC (Staphylococcus aureus [14]): 8 µg/mL (≈ 21.7 µM); MIC (Staphylococcus aureus [17]): 8 µg/mL (≈ 21.7 µM); MIC (Staphylococcus aureus [18]): 8 µg/mL (≈ 21.7 µM); MIC (Staphylococcus aureus [20]): 8 µg/mL (≈ 21.7 µM)
C/C(=N\NC(=N)N)c1ccc(NC(=O)Cc2ccc(F)cc2)cc1 | 16 µg/mL (≈ 48.9 µM) |  |  |  |  |  |  |  |  |  |  |  |  |  | 
CCCCOc1ccc(NC(=O)Nc2ccc(/C(C)=N/NC(=N)N)cc2)cc1 | 8 µg/mL (≈ 20.9 µM) | 32 µg/mL (≈ 83.7 µM) | > 64 µg/mL | 16 µg/mL (≈ 41.8 µM) | 16 µg/mL (≈ 41.8 µM) | 16 µg/mL (≈ 41.8 µM) | 32 µg/mL (≈ 83.7 µM) | 32 µg/mL (≈ 83.7 µM) | Active | Active | Active | 16 µg/mL (≈ 41.8 µM) | Active | 16 µg/mL (≈ 41.8 µM) | MIC (Staphylococcus aureus [14]): 16 µg/mL (≈ 41.8 µM); MIC (Staphylococcus aureus [17]): 16 µg/mL (≈ 41.8 µM); microsomal CLint [2]: 51 µL/min/mg; MIC (Staphylococcus aureus [18]): 16 µg/mL (≈ 41.8 µM); MIC (Staphylococcus aureus [20]): 16 µg/mL (≈ 41.8 µM); half-life [4]: 65.5 min
C/C(=N\NC(=N)N)c1ccc(NC(=O)c2cc(F)c(F)c(F)c2)cc1 | 16 µg/mL (≈ 45.8 µM) |  |  |  |  |  |  |  |  |  |  |  |  |  | 
C/C(=N\NC(=N)N)c1ccc(NC(=O)c2cccc(Oc3ccccc3)c2)cc1 | 16 µg/mL (≈ 41.3 µM) |  |  |  |  |  |  |  |  |  |  |  |  |  | 
C/C(=N\NC(=N)N)c1ccc(NC(=O)Nc2ccc(OC3CCCC3)cc2)cc1 |  | 128 µg/mL (≈ 324 µM) |  |  | 64 µg/mL (≈ 162 µM) |  |  |  | Active | Active | Active | 64 µg/mL (≈ 162 µM) | Active | 64 µg/mL (≈ 162 µM) | 
